D1 allo mod: D1 dopamine receptor (human) allosteric modulation; B-score at 10 µM; AID 641; 58,000 tested, 5.9% active; P21728; HEK293 D1, CRE-luciferase, dopamine EC30 potentiation; actives deviate in either direction;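 active = luminescence count or its row- and column-corrected plate score outside the 99.7% band of the plate's sample wells, on either side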
RORA act: RORA (human) activation. CHO-K1 Gal4-RORA LBD luciferase reporter, luminescence; percent increase over mock-subtracted basal signal. 65,000 tested, 1.5% active. P35398. activation, % at 10 µM;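 active = activation above the mean of all tested compounds plus 3 SD, cut at about 49% in these data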
mHtt clearance: compounds clearing mutant huntingtin protein; HeLa Exon1htt(103Q)mCFP, aggregate imaging; zero = plate's median compound well; inhibition, % at 1.5 µM; 47,000 tested, 0.42% active; AID 853;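 active = inhibition of aggregate fluorescence above about 70%, also judged a hit by eye on the cell image, limit read from the data, passing the limit was not always enough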;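 also: cells exposed to compound for three days before fixation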
M1 agonist: activates the M1 muscarinic receptor. 64,000 tested, 3% active. B-score at 10 µM. CHO-M1 cells, Fluo-4 calcium fluorescence, agonist mode; hits give high values;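 active = fluorescence rise, raw or as B-score row- and column-corrected plate score, outside the 99.7% band of its plate's samples, either direction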
M1 antag: M1 muscarinic receptor (rat) antagonism; P08482; CHO-M1 cells, Fluo-4 calcium, ACh EC80 antagonist mode; hits give low values; B-score at 10 µM; 64,000 tested, 3.4% active;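 active = calcium fluorescence response, raw or row-and-column corrected B-score, differing from the plate sample mean either way at a set confidence level, mostly lower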
SF1 activator: activators of human nuclear receptor SF-1; AID 522; activation, % at 10 µM; 65,000 tested, 1.9% active; Q13285; CHO-K1 Gal4-SF-1 LBD luciferase reporter; % increase over DMSO SF-1-specific signal;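 active = activation above the mean activation of all tested compounds plus 3 SD, cut at about 50% in these data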
Target sequence (Q13285 whole entry, looked up, the tested form may be a part): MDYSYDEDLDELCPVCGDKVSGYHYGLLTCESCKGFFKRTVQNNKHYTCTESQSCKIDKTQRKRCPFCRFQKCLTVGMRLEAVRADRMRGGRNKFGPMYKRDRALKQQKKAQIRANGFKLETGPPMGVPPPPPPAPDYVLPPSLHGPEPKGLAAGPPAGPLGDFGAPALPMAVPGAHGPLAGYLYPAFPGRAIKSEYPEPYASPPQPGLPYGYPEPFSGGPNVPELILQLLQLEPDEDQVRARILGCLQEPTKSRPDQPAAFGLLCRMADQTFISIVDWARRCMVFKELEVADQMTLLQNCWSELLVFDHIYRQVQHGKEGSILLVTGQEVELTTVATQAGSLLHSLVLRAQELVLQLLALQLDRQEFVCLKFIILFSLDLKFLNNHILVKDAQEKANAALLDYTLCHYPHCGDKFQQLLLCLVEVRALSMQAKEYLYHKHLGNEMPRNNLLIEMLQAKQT
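Assay system – CHO-K1 cells with Gal4–hSF-1 LBD chimera plus Gal4-driven luciferase · Quantity – 4,000 cells per well · Times – compound added 1 h post-seeding, 20 h exposure at 37 °C, 5% CO2 · Measured by – luciferase light emission · Benchmarks – DMSO and mock-transfected background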
D1 mod confirm: confirmation of human D1 dopamine receptor allosteric modulators; shares compounds with D1 allo mod; HEK293 D1 CRE-luciferase, dopamine EC30 potentiation; hits give high values; luminescence at 10 µM; 2,200 tested, 88% active; AID 642;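 active = luminescence in either of two replicates above the same-plate mean plus 3 SD of the low-dose dopamine control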
D1 no dopamine: activates D1 CRE-luciferase signal without dopamine present; HEK293 D1 CRE-luciferase, luminescence, no dopamine; hits give high values; shares compounds with D1 allo mod; luminescence at 10 µM; 1,900 tested, 0.8% active; in the data active = luminescence above about 3900
Isoprot counter: counter-screen for D1 modulators: isoproterenol response in HEK293 cells | HEK293 D1 CRE-luciferase, isoproterenol EC30 counter-screen | 2,200 tested, 63% active | shares compounds with D1 allo mod | calls only at 10 µM | AID 647;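 active = luminescence in either replicate above plate mean of wells with a partly effective reference agonist dose plus 3 SD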;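 also: isoproterenol raises cAMP through native beta-adrenoceptor Gs so signal bypasses D1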
A number is an active result; - = inactive; . = not tested or not shown; + = active, no number. Most compounds without a hit are left out; they make up all but 11% or so of the library.

SMILES	D1 allo mod	RORA act	mHtt clearance	M1 agonist	M1 antag	SF1 activator	D1 mod confirm	D1 no dopamine	Isoprot counter
O=c1c2c3nc4ccccc4nc3n(-c3ccc4c(c3)OCCO4)c2ncn1C1CCCC1	-	-	.	-	-	-	.	.	.
CCOc1ccccc1Nc1nc(N)nc(CSc2nccc(C)n2)n1	3.57	-	-	-	-	-	6988	.	-
O=C(CCSc1nc(-c2ccco2)cc(C(F)(F)F)n1)N1CCCc2ccccc21	-	-	-	.	.	-	.	.	.
C/C(Cl)=C\Cn1c(N2CCCC2)nc2c1c(=O)[nH]c(=O)n2C	11	-	-	-	-	-	16008	-	+
Cc1ccc(-c2cc(-c3ccc4c(c3)OCO4)c(C#N)c(N)n2)o1	5.87	-	-	-	-	-	8720	-	-
COc1cc2c(cc1OC)C(C(=O)Nc1ccc3c(c1)OCCO3)C1c3ccccc3CCN1C2=O (stereo unspecified)	4.1	-	-	-	-	-	6868	-	-
CCOC(=O)c1c(NC(=O)CC)sc(C(C)=O)c1C	16	-	.	-	-	-	12336	-	+
CC(=O)c1ccc(NC(=S)N2C(C)CCCC2C)cc1 (stereo unspecified)	.	.	-	.	.	.	.	.	.
COc1cccc(OC)c1OCCCSc1nc(C)cc(=O)[nH]1	-	-	-	-	-	-	.	.	.
COC(=O)Nc1nc2c(C)cccc2s1	-	-	-	-	-	-	.	.	.
CN(C)C(=O)N1CCC(C(=O)NCc2ccc(F)cc2Cl)CC1	3.9	-	.	-	-	-	-	-	-
c1ccc(-n2ncc3c(N4CCN(c5ccccn5)CC4)nc(N4CCCCCC4)nc32)cc1	-	-	-	-	-	-	.	.	.
CCN(CC)S(=O)(=O)c1cccc(-c2nnc(SCCOc3ccc(Cl)cc3)o2)c1	-	-	.	-	-	-	.	.	.
O=C(CC1(O)C(=O)Nc2cc(Cl)cc(Cl)c21)c1ccncc1 (stereo unspecified)	3.5	-	.	.	.	-	-	-	-
Cn1c(SCC(=O)NCc2ccc3c(c2)OCO3)nc2scc(-c3cccs3)c2c1=O	-	-	.	-	-	-	.	.	.
COc1c(S(=O)(=O)n2nc(C)cc2C)ccc(Cl)c1Cl	3.64	-	.	-	-	-	12296	-	-
Cc1ccccc1N1C(=O)c2ccccc2N2C(=O)c3ccccc3C12 (stereo unspecified)	.	.	-	.	.	.	.	.	.
OC(CN1CCOCC1)CN1CCOCC1	2.6	-	-	-	-	-	-	-	-
COc1cccc(-c2nc(CS(=O)(=O)CC(=O)N3CCc4ccccc43)c(C)o2)c1	.	.	-	.	.	.	.	.	.
COc1ccc(C(=O)OCCNC(=O)c2c(Cl)nc3ccccn23)cc1	5.1	-	.	-	-	-	13996	-	+
CCOC(=O)c1ccc(NC(=O)C2CCCO2)cc1 (stereo unspecified)	23	-	.	-	-	64	-	-	-
COc1ccc(OC(C)C(=O)N2CCN(c3ccccn3)CC2)cc1 (stereo unspecified)	-	-	.	-	-	-	.	.	.
CC(C)CCNC(=O)CN(Cc1ccc2c(c1)OCO2)C(=O)CCC(=O)Nc1ccccn1	-	-	.	-	-	-	.	.	.
